Assay results as given in article PMC5517787 (International Journal for Parasitology: Drugs and Drug …, 2017).
Several values for one entry are separate records, joined by “and”; a condition that tells them apart may be missing. Equal values may be shown once. Read-outs that look alike come from different tables or passages of the source. Marks after values point to notes of the source that are not given here.

Tests used:
[1] = tested on: Haemonchus contortus exsheathed third-stage larvae (xL3s); experiment: Whole-organism xL3 motility assay; type: cell-based; conditions: for IC50: Haemonchus contortus
[2] = tested on: Haemonchus contortus fourth-stage larvae (L4s); experiment: L4 motility assay; type: cell-based
[3] = tested on: mammary epithelial cell line (MCF10A); experiment: cells; type: cell-based; conditions: for IC50 / inhibition at 100 µM: Homo sapiens, MCF-10A; for IC50: 48 h, read-out: MCF10A cells IC50; for inhibition at 100 µM: read-out: MCF10A cells % inhibition at 100 μM; for Selectivity index (SI) H. contortus L4 (72 h) / Selectivity index (SI) H. contortus L4 development (7 days) / Selectivity index (SI) H. contortus xL3 (72 h): highest value of IC50 range; for selectivity index (SI) for parasitic larvae of H. contortus, range: range over xL3, L4 motility and L4 development
[4] = tested on: adult female and male Brugia malayi; conditions: ref Storey et al., 2014, cited from earlier work
[5] = tested on: microfilariae of Brugia malayi; conditions: read-out: motility IC50, B. malayi microfilariae; ref Storey et al., 2014; cited from earlier work
[6] = tested on: microfilariae of Dirofilaria immitis; conditions: read-out: motility IC50, D. immitis microfilariae; cited from earlier work
[7] = tested on: adult female and male Brugia malayi; experiment: Adult motility assay; type: cell-based; conditions: for IC50: Brugia malayi
[8] = tested on: microfilariae of Brugia malayi; experiment: Microfilariae motility assay; type: cell-based; conditions: 72 h, read-out: motility IC50, B. malayi microfilariae
In short: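 Individual gravid B. malayi females in RPMI-1640 with gentamycin (10 μg/ml) and amphotericin B (2.5 μg/ml). Two-fold test-compound dilutions from 100 to 0.97 μM in duplicate; RPMI* with 1% DMSO as negative control. Incubated at 37 °C, 5% CO2. At 72 h, about 100 released microfilariae moved to 96-well plates and filmed for 30 s on the Worminator. Run three times; IC50 from a four-parameter variable-slope fit.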

[9] = tested on: microfilariae of Dirofilaria immitis; experiment: microbe, parasite or virus in culture; type: cell-based; conditions: for IC50: Dirofilaria immitis, read-out: motility IC50, D. immitis microfilariae
[10] = tested on: adult A. ceylanicum; experiment: Adult hookworm in vitro assay; type: cell-based, Ancylostoma ceylanicum; conditions: for killing of adult A. ceylanicum: 50 μM, 72 h
In short: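 Adult worms taken from small intestines of hamsters orally infected with 150 A. ceylanicum L3s three weeks earlier. Three worms per well, 2 wells per compound, in HBSS with 10% foetal calf serum, amphotericin B (25 μg/ml), penicillin (100 U/ml) and streptomycin (100 μg/ml). Test compound at 50 μM; levamisole (50 μM) as positive control. Held 72 h at 37 °C, 5% CO2, then condition assessed microscopically.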

[11] = tested on: T. muris L1s; experiment: Whipworm L1 in vitro assay; type: cell-based, Trichuris muris
In short: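 Forty T. muris L1s per well in 100 μl RPMI-1640 with amphotericin B (12.5 μg/ml), penicillin (500 U/ml) and streptomycin (500 μg/ml). Test compound at 100 μM in duplicate; levamisole (100 μM) as positive control. Held 24 h at 37 °C, 5% CO2. Total L1s counted, then larvae stimulated with 100 μl hot water and motile L1s counted.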

[12] = 24 h, read-out: xL3 motility IC50
[13] = 48 h, read-out: xL3 motility IC50
[14] = 72 h, read-out: xL3 motility IC50
[15] = 24 h, read-out: L4 motility IC50
[16] = 48 h, read-out: L4 motility IC50
[17] = 72 h, read-out: L4 motility IC50
[18] = IC50 MCF10A / IC50 nematode, estimated IC50 range

Compound | IC50 [1, 12] | IC50 [1, 13] | IC50 [1, 14] | IC50 [2, 15] | IC50 [2, 16] | IC50 [2, 17] | IC50 [3] | inhibition at 100 µM [3] | Selectivity index (SI) H. contortus L4 (72 h) ([3]; IC50 MCF10A / IC50 nematode) | Selectivity index (SI) H. contortus L4 development (7 days) ([3]; IC50 MCF10A / IC50 nematode) | selectivity index (SI) for parasitic larvae of H. contortus, range [3] | Selectivity index (SI) H. contortus xL3 (72 h) ([3]; IC50 MCF10A / IC50 nematode) | IC50 [6] | killing of adult A. ceylanicum [10] | also measured
C[C@](C#N)(COc1cc(C#N)ccc1C(F)(F)F)NC(=O)c1ccc(SC(F)(F)F)cc1 [Monepantel, monepantel] | 480 ± 230 nM | 260 ± 150 nM | 160 ± 80 nM | 760 ± 290 nM | 340 ± 180 nM | 370 ± 320 nM | 24900 ± 11800 nM | 0.1 ± 0.05% | 67.4 | 332.4 | 67–332 |  |  |  | 
CO/N=C1\C[C@]2(C[C@@H]3C[C@@H](C/C=C(\C)C[C@@H](C)/C=C/C=C4\CO[C@@H]5[C@H](O)C(C)=C[C@@H](C(=O)O3)[C@]45O)O2)O[C@H](/C(C)=C/C(C)C)[C@H]1C [Moxidectin, moxidectin] | 190 ± 30 nM | 970 ± 840 nM | 80 ± 40 nM | 70 ± 40 nM | 50 ± 20 nM | 20 ± 10 nM | < 6000 nM | 0.05 ± 0.01% | 300 | 1.7 | 2 to 300 | 75 | 9300 nM |  | comparison value for motility of adult B. malayi ([4]; 24 h): 1.3 µM; comparison value for motility of adult B. malayi ([4]; 48 h): 2.9 µM; IC50 [5]: ~6000 nM
O=C(Nc1ccc(Cl)cc1)N1CCCC1c1nc(-c2ccccc2)no1 (stereo not shown) [SN00797439, N-(4-chlorophenyl)-2-(3-phenyl-1,2,4-oxadiazol-5-yl)-1-pyrrolidinecarboxamide] | 3460 ± 820 nM | 10100 ± 2060 nM | 5930 ± 1380 nM | 6250 to 12500 nM | 780 to 1500 nM | 310 to 780 nM | 50000 to 100000 nM | 6.2 ± 0.66% | 128.2 ^b | 9.1 | 9–128 | 16.9 |  | killed | xL3 phenotype ([1]; 20 μM): “coiled” xL3 phenotype; reduction of xL3 motility ([1]; 20 μM, 72 h, primary and confirmatory screens): ≥ 70%; IC50 ([1]; read-out: xL3 IC50 (abstract summary)): 3460 to 5930 nM; IC50 ([2]; read-out: L4 motility IC50 (abstract summary)): 310 to 12500 nM; concentration at which movement of female and male adults ceased ([7]; 24 h): 100 µM; concentration at which movement of female and male adults ceased ([7]; 48 h): 50 µM; IC50 ([7]; 24 h, read-out: motility IC50, B. malayi adult female): 25000 to 50000 nM; IC50 ([7]; 24 h, read-out: motility IC50, B. malayi adult male): 25000 to 50000 nM; IC50 [8]: ~3000 nM; concentration giving complete inhibition of microfilariae motility [9]: 100 µM; IC50 ([9]; 24 h): ~50000 nM; IC50 ([9]; 48 h): ~50000 nM; kill of adults of A. ceylanicum (abstract) [10]: > 90%; T. muris L1s dead ([11]; 100 μM, 24 h): > 90% and 90.1%; IC50 ([11]; Trichuris muris, read-out: IC50 on first-stage larvae of T. muris (abstract)): 3000 to 50000 nM; Selectivity index (SI) D. immitis mff (48 h) [3]: 2 ^b; Selectivity index (SI) B. malayi adult females [3, 18]: 2 ^b; Selectivity index (SI) B. malayi adult males [3, 18]: 2 ^b
c1ccc([C@H]2CN3CCSC3=N2)cc1 [levamisole, reference compound] |  |  |  |  |  |  |  |  |  |  |  |  |  | killed | killing of T. muris L1s ([11]; 100 μM, 24 h): killed
ivermectin |  |  |  |  |  |  |  |  |  |  |  |  | 43000 nM |  | 
